ChEMBL document CHEMBL5321232, “Synthesis and biological evaluation of dual MDM2/XIAP inhibitors based on the tetrahydroquinoline scaffold” (Eur J Med Chem, 2023)

What was measured:
A-375 = test: Antiproliferative activity against human A-375 cells assessed as inhibition of cell growth incubated for 72 hrs by MTS assay; details: A-375, 72 h
[1] = Antiproliferative activity against human EU-1 cells assessed as inhibition of cell growth incubated for 44 hrs by WST assay; type: functional, cell-based; details: EU-1, 44 h
Procedure, shortened: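 Pediatric ALL-derived EU-1 cells grown in RPMI 1640 with 10% FBS, 2 mmol/L L-glutamine and penicillin/streptomycin at 37 °C, 5% CO2. Compounds given at graded concentrations for 44 h. WST (25 μg/well) then added for a further 4 h. OD read at 450 nm against a 620 nm reference, with cell-free wells for background.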

MDA-MB-231 = test: Antiproliferative activity against human MDA-MB-231 cells assessed as inhibition of cell growth incubated for 72 hrs by MTS assay; type: functional, cell-based; details: MDA-MB-231, 72 h
Procedure, shortened: (§1)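 Cells seeded at 3,000–8,000 per well according to growth rate and incubated overnight. They were then exposed to compounds over 3 nM–100 μM for 72 h, four replicates per concentration. MTS added, 1.5 h in the dark at 37 °C, absorbance read at 490 nm. IC50 normalized to untreated cells and fitted by nonlinear regression.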

CWR22R [2] = test: Antiproliferative activity against human 22Rv1 cells assessed as inhibition of cell growth incubated for 72 hrs by MTS assay; type: functional, cell-based; details: 22Rv1, 72 h
Procedure, shortened: as §1

CWR22R [3] = test: Inhibition of colony formation in human 22Rv1 cells assessed as reduction in number of clonogenic cells incubated for 14 days and subsequent media replacement with compound for every 3 days by crystal violet staining based microscopic analysis; type: functional, cell-based; details: dose 1-10 µM, time 14.0 day
Procedure, shortened: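 22Rv1 cells in log phase were seeded at 2,000 per well and incubated 72 h. They were then treated with 1, 5 or 10 μM for 14 days, with medium ± compound renewed every 3 days. Colonies were fixed in cold methanol, stained with 0.5% crystal violet and counted microscopically. Run in triplicate; area expressed relative to vehicle (100%) as mean ± SEM of three biological replicates.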

Structure (SMILES)	IC50 (A-375)	IC50 [1]	IC50 (MDA-MB-231)	IC50 (CWR22R [2])	inhibition (CWR22R [3])
O=S(=O)(Nc1ccc(Br)c(Br)c1)c1ccc2c(c1)C1OCCC1C(C1CCCCC1)N2 (configuration not stated)	> 10000 nM	5100 nM	> 10000 nM	–	–
CCC(=O)c1cccc(NS(=O)(=O)c2ccc3c(c2)C2OCCC2C(c2ccc(C(=O)C(C)C)cc2)N3)c1 (configuration not stated)	1300 nM	1500 nM	1900 nM	3500 nM	–
O=S(=O)(Nc1ccccc1)c1ccc2c(c1)C1OCCC1C(C1CCCCC1)N2 (configuration not stated)	> 10000 nM	2600 nM	> 10000 nM	–	–
CC(=O)c1cccc(S(=O)(=O)Nc2ccc3c(c2)C2OCCC2C(c2ccc(C(=O)C(C)C)cc2)N3)c1 (configuration not stated)	4700 nM	700 nM	2000 nM	7700 nM	–
O=S(=O)(Nc1ccc2c(c1)CCCC2)c1ccc2c(c1)C1OCCC1C(C1CCCCC1)N2 (configuration not stated)	> 10000 nM	2300 nM	2200 nM	> 10000 nM	–
CC(=O)c1ccc(NS(=O)(=O)c2ccc3c(c2)C2OCCC2C(c2ccc(C(=O)C(C)C)cc2)N3)cc1 (configuration not stated)	2000 nM	1500 nM	2100 nM	3300 nM	–
Cc1ccc(NS(=O)(=O)c2ccc3c(c2)C2OCCC2C(c2ccc4c(c2)CCO4)N3)cc1C (configuration not stated)	4600 nM	> 10000 nM	3200 nM	> 10000 nM	–
CC(C)C(=O)c1ccc(C2Nc3ccc(S(=O)(=O)Nc4ccc5c(c4)COC5=O)cc3C3OCCC23)cc1 (configuration not stated)	> 10000 nM	3800 nM	3800 nM	–	–
Cc1ccc(NS(=O)(=O)c2ccc3c(c2)C2OCCC2C(C2CCOCC2)N3)cc1C (configuration not stated)	12100 nM	1600 nM	3000 nM	> 10000 nM	–
CC(=O)c1cccc(NS(=O)(=O)c2ccc3c(c2)C2OCCC2C(C2CCCCC2)N3)c1 (configuration not stated)	1100 nM	1500 nM	1000 nM	> 10000 nM	–
O=S(=O)(Nc1ccc(Cl)c(Cl)c1)c1ccc2c(c1)C1OCCC1C(C1CCCCC1)N2 (configuration not stated)	> 10000 nM	1800 nM	> 10000 nM	–	–
CN[C@@H](C)C(=O)N[C@H](C(=O)N1CCC[C@H]1C(=O)Nc1snnc1-c1ccccc1)C1CCCCC1 [GDC-0152]	–	800 nM	–	–	–
Cc1ccc(NS(=O)(=O)c2ccc3c(c2)C2OCCC2C(C2CCN(C(=O)OC(C)(C)C)CC2)N3)cc1C (configuration not stated)	700 nM	1400 nM	1100 nM	> 10000 nM	–
Cc1cc(NS(=O)(=O)c2ccc3c(c2)C2OCCC2C(C2CCCCC2)N3)ccc1C(F)(F)F (configuration not stated)	> 10000 nM	3300 nM	> 10000 nM	–	–
CC(=O)c1cccc(NS(=O)(=O)c2ccc3c(c2)C2OCCC2C(c2cccc(C(C)=O)c2)N3)c1 (configuration not stated)	2500 nM	1000 nM	2200 nM	> 10000 nM	–
Cc1ccc(S(=O)(=O)Nc2ccc3c(c2)C2OCCC2C(c2ccc(C(=O)C(C)C)cc2)N3)cc1C (configuration not stated)	2500 nM	600 nM	1300 nM	4000 nM	–
Cc1ccc(NS(=O)(=O)c2ccc3c(c2)C2OCCC2C(C2CCCCC2)N3)cc1C (configuration not stated)	9800 nM	800 nM	5700 nM	> 10000 nM	–

Structure (SMILES)	IC50 (A-375)	IC50 [1]	IC50 (MDA-MB-231)	IC50 (CWR22R [2])	inhibition (CWR22R [3])
CC(=O)c1cccc(NS(=O)(=O)c2ccc3c(c2)C2OCCC2C(c2ccccc2)N3)c1 (configuration not stated)	900 nM	1300 nM	900 nM	> 10000 nM	–
CC(C)[C@@H](CS(=O)(=O)C(C)C)N1C(=O)[C@@](C)(CC(=O)O)C[C@H](c2cccc(Cl)c2)[C@H]1c1ccc(Cl)cc1 [NAVTEMADLIN]	600 nM	900 nM	> 10000 nM	300 nM	–
CC(C)C(=O)c1ccc(C2Nc3ccc(S(=O)(=O)Nc4cccc(N(C)C)c4)cc3C3OCCC23)cc1 (configuration not stated)	900 nM	7500 nM	1600 nM	700 nM	–
CCc1cccc(NS(=O)(=O)c2ccc3c(c2)C2OCCC2C(c2ccc(C(=O)C(C)C)cc2)N3)c1 (configuration not stated)	3200 nM	2100 nM	1500 nM	1100 nM	–
CC1CCC(NS(=O)(=O)c2ccc3c(c2)C2OCCC2C(C2CCCCC2)N3)CC1 (configuration not stated)	7500 nM	1900 nM	2400 nM	> 10000 nM	–
Cc1ccc(NS(=O)(=O)c2ccc3c(c2)C2OCCC2C(c2c[nH]c4ccccc24)N3)cc1C (configuration not stated)	> 10000 nM	9200 nM	> 10000 nM	–	–
Cc1ccc(NS(=O)(=O)c2ccc3c(c2)C2OCCC2C(c2ccc(C(=O)C(C)C)cc2)N3)cc1C (configuration not stated)	2200 nM	500 nM	2200 nM	5300 nM	Dose-Dependent Effect
CC(C)C(=O)c1ccc(C2Nc3ccc(S(=O)(=O)Nc4cccc(C(C)C)c4)cc3C3OCCC23)cc1 (configuration not stated)	2200 nM	6500 nM	1100 nM	2100 nM	–
CC(=O)c1cccc(NS(=O)(=O)c2ccc3c(c2)C2OCCC2C(c2ccc4c(c2)CCO4)N3)c1 (configuration not stated)	1300 nM	7200 nM	1100 nM	6300 nM	–
CC(=O)N1CCC(C2Nc3ccc(S(=O)(=O)Nc4ccc(C)c(C)c4)cc3C3OCCC32)CC1 (configuration not stated)	> 10000 nM	> 10000 nM	> 10000 nM	–	–
CC(C)C(=O)c1ccc(C2Nc3ccc(S(=O)(=O)Nc4cccc(C(C)(C)C)c4)cc3C3OCCC23)cc1 (configuration not stated)	5100 nM	6200 nM	2000 nM	1300 nM	–
O=S(=O)(Nc1ccc(C(F)(F)F)c(C(F)(F)F)c1)c1ccc2c(c1)C1OCCC1C(C1CCCCC1)N2 (configuration not stated)	> 10000 nM	> 10000 nM	> 10000 nM	–	–
CC(=O)c1cccc(NS(=O)(=O)c2ccc3c(c2)C2OCCC2C(c2ccc(C(C)C)cc2)N3)c1 (configuration not stated)	1900 nM	600 nM	600 nM	> 10000 nM	–
CN(C)c1cccc(NS(=O)(=O)c2ccc3c(c2)C2OCCC2C(C2CCCCC2)N3)c1 (configuration not stated)	1800 nM	4000 nM	1100 nM	> 10000 nM	–
CC(C)C(=O)c1ccc(C2Nc3ccc(S(=O)(=O)Nc4ccc5c(c4)OCO5)cc3C3OCCC23)cc1 (configuration not stated)	5900 nM	5300 nM	3300 nM	7900 nM	–
CC(=O)Nc1ccc(C2Nc3ccc(S(=O)(=O)Nc4ccc(C)c(C)c4)cc3C3OCCC23)cc1 (configuration not stated)	8100 nM	4500 nM	5100 nM	> 10000 nM	–
